Here are results for 22 molecules from ChEMBL document CHEMBL1629514, “Synthesis, biological activity, and evaluation of the mode of action of novel antitubercular benzofurobenzopyrans substituted on A ring” (Eur J Med Chem, 2010).

Values after ≈ are worked out from the molar mass of the structure shown. Bounds are passed on as bounds.

Assay [1] relates to Mycobacterium tuberculosis. Description: Antimycobacterial activity against Mycobacterium tuberculosis H37Rv after 6 days by Microdilution Resazurin assay. In kind it is functional. The note with it: 144 h. In a few lines: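 M. tuberculosis H37Rv grown in 7H9 with 10% ADC enrichment. Two-fold serial dilutions from 500 to 0.9 µg/mL, using DMSO stocks, in 7H9. Incubated at 37 °C for 6 days, then 0.01% resazurin added and incubated a further 24 h. MIC is the lowest concentration preventing the blue-to-pink colour change. DMSO growth controls and isoniazid (1 µg/mL to 1 ng/mL) were included.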
On the technique in general: In broth dilution the organism is exposed to a series of concentrations in liquid medium.

In another assay the test system is Vero. Description: Cytotoxicity against african green monkey Vero cells assessed as cell growth after 48 hrs by hemocytometry. The note with it: Chlorocebus sabaeus. The format is cell-based. In a few lines: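 VERO cells grown in DMEM with 10% v/v FBS plus penicillin/streptomycin, 37 °C, humidified 5% CO2. Log-phase cells seeded in 24-well plates and allowed to attach 3 h. Compounds diluted in DMSO (final ≤0.4% v/v) and tested at 10^-8 to 10^-4 M. Cells counted after 48 h. Two experiments in duplicate; mean used to derive IC50.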

Assay [2] in a line: Selectivity index, ratio of IC50 for african green monkey VERO cells to MIC95 for Mycobacterium tuberculosis H37Rv. The format is functional. In a few lines:
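VERO cells grown in DMEM with 10% FBS at 37 °C and 5% CO2. Seeded at 2×10^4 cells/mL and allowed to attach for 3 h. Compounds added at 10^-8 to 10^-4 M (DMSO ≤0.4% v/v) and cells counted by hemocytometer after 48 h. IC50 from means of two experiments in duplicate. SI is VERO IC50 divided by the M. tuberculosis MIC95.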

Assay [3] relates to Mycolicibacterium smegmatis. Description: Antimycobacterial activity against Mycobacterium smegmatis mc2155 assessed as inhibition of mycolic acid biosynthesis at 1 to 25 ug/ml after 15 mins. In kind it is functional. The procedure, abridged: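 Cell-free assay on cell wall extracts from bacteria washed in phosphate buffer and disrupted at 0.8 kbar, using 500 µg extract protein. Buffer was 100 mM potassium phosphate pH 7.0 with 3 mM MgCl2, 7 mM KHCO3, 7 mM ATP and 0.7 mM CoASH. Compounds (5% v/v DMSO final) preincubated 15 min at 37 °C, then [1-14C]acetate added for 60 min at 37 °C. Reactions saponified and mycolate profiles run on TLC; % inhibition taken against control. Thiolactomycin was the reference, run at two concentrations.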

In assay [4] the test system is Mycobacterium tuberculosis. Description: Antimycobacterial activity against Mycobacterium tuberculosis. In kind it is functional.
For assay [5], the system named is Mycolicibacterium smegmatis. Description: Antimycobacterial activity against Mycobacterium smegmatis. The format is functional.

With `CC(=O)c1ccc2oc3ccc4c(c3c2c1)CCC(C)(C)O4`, the MIC95 in assay [1] was over 340 µM.
`CC1(C)C=Cc2c(ccc3oc4c(Cl)cccc4c23)O1`: the IC50 in the assay with Vero was determined as 100 µM. The “Selectivity Index” value in assay [2] was found to be 1.2. In assay [1], this molecule had an MIC95 of 87.5 µM (≈ 24.9 µg/mL).
For the molecule `CC1(C)C=Cc2c(ccc3oc4cc(Br)ccc4c23)O1`, in assay [2], the “Selectivity Index” value is listed as 93.3. Moreover, the MIC95 in assay [1] stood at 37.5 µM (≈ 12.3 µg/mL).
Consider `CC1(C)C=Cc2c(ccc3oc4ccc(Cl)cc4c23)O1`, for which, in the assay with Vero, the IC50 was determined as 290 µM. For the same molecule, the “Selectivity Index” value in assay [2] is recorded as 0.8. The molecule also gave an MIC95 in assay [1] of 353 µM (≈ 101 µg/mL).
In the same order, the values of `CC1(C)C=Cc2c(ccc3oc4cccc(Cl)c4c23)O1` are 100 µM, 2.3 and 43.8 µM (≈ 12.5 µg/mL).
In the same order, the values of `CC1(C)C=Cc2c(ccc3oc4c(O)cccc4c23)O1` are 3.3 µM, 0.1 and 23.5 µM (≈ 6.26 µg/mL).
For the molecule `CC1(C)C=Cc2c(ccc3oc4cc(O)ccc4c23)O1`, the IC50 in the assay on Vero turned out to be 9.2 µM. In addition, the “Selectivity Index” value in assay [2] came to 0.4. This molecule came in with an MIC95 in assay [1] of 23.5 µM (≈ 6.26 µg/mL).
The corresponding values for `CC1(C)C=Cc2c(ccc3oc4ccc(O)cc4c23)O1` are 5 µM, 0.1 and 47 µM (≈ 12.5 µg/mL).
In the same order, the values of `CC1(C)C=Cc2c(ccc3oc4cccc(O)c4c23)O1` are 9.1 µM, 0.1 and 95 µM (≈ 25.3 µg/mL).
The corresponding values for `CC1(C)CCc2c(ccc3oc4ccc(O)cc4c23)O1` are 18 µM, 0.4 and 46.5 µM (≈ 12.5 µg/mL).
For `COc1cccc2c1oc1ccc3c(c12)C=CC(C)(C)O3`, in the assay on Vero, the IC50 was 100 µM. Also, the “inhibition (INH)” value in assay [3] is over 60%. Moreover, the “Selectivity Index” value in assay [2] was 2.2. In addition, the MIC95 in assay [1] was 45 µM (≈ 12.6 µg/mL).
Consider `COc1ccc2c(c1)oc1ccc3c(c12)C=CC(C)(C)O3`, for which, in the assay on Vero, the IC50 turned out to be 100 µM. Besides, the “inhibition (INH)” value in assay [3] is reported as over 60%. In addition, the “Selectivity Index” value in assay [2] amounted to 1.1. For the same molecule, the MIC95 in assay [1] stood at 89 µM (≈ 24.9 µg/mL).
In the same order, the values of `COc1ccc2oc3ccc4c(c3c2c1)C=CC(C)(C)O4` are 100 µM, over 60%, 2.2 and 45 µM (≈ 12.6 µg/mL).
`COc1cccc2oc3ccc4c(c3c12)C=CC(C)(C)O4`: in the assay with Vero, the IC50 was found to be 280 µM. Also, in assay [3], the “inhibition (INH)” value is reported as over 60%. The “Selectivity Index” value in assay [2] is given as 6.2. In assay [1], the MIC95 was found to be 45 µM (≈ 12.6 µg/mL).
Consider `COc1ccc2oc3cc4c(cc3c2c1)OC(C)(C)C=C4`, for which the “Selectivity Index” value in assay [2] stood at 83.2. For the same molecule, the MIC95 in assay [1] amounted to 89 µM (≈ 24.9 µg/mL).
On to `CC1(C)C=Cc2c(ccc3c2oc2ccc4c(c23)C=CC(C)(C)O4)O1`, for which the MIC95 in assay [1] was over 300 µM.
Same read-out and setting: the same measure for `CC1(C)C=Cc2c(ccc3oc4cc(-c5ccc6c(c5)oc5ccc7c(c56)C=CC(C)(C)O7)ccc4c23)O1`: over 200 µM.
As for `CC1(C)C=Cc2c(ccc3oc4ccncc4c23)O1`, the MIC95 in assay [4] came out at 16 µg/mL (≈ 63.7 µM); in assay [5] it was 8 µg/mL (≈ 31.8 µM).
Turning to `CC(=O)c1ccc2oc3ccc4c(c3c2c1)C=CC(C)(C)O4`, in assay [1], the MIC95 was over 1710 µM.
Take `CC1(C)C=Cc2c(ccc3oc4ccccc4c23)O1`: in the assay on Vero, the IC50 turned out to be 320 µM. Besides, the “Selectivity Index” value in assay [2] came to 3.2. Besides, the MIC95 in assay [1] is 100 µM (≈ 25 µg/mL).
As to `COc1cccc2c1C(=O)c1c(O)c3c(c(O)c1C2=O)C[C@@](O)(C(=O)CO)C[C@@H]3O[C@H]1C[C@H](N)[C@H](O)[C@H](C)O1` [DOXORUBICIN], the IC50 in the assay on Vero was 3.6 µM.
Take `NNC(=O)c1ccncc1` [ISONIAZID]: in the assay with Vero, the half-inhibitory concentration (IC50) is over 100 µM. The same molecule had an MIC95 in assay [1] of 1.8 µM (≈ 0.247 µg/mL).

In general, IC50 refers to the midpoint of a concentration-inhibition curve.
